Measurements from ChEMBL document CHEMBL4513216, “Probing the Open Global Health Chemical Diversity Library for Multistage-Active Starting Points for Next-Generation Antimalarials” (ACS Infect Dis, 2020).

Experiment: Toxicity liver stage against HepG2, at 10uM
Type: cell-based
Design: test concentration 10 uM, cell line HepG2-A16-CD81EGFP
Conditions: human, HepG2-A16-CD81EGFP cells; read-out: INHIBITION
In short: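 Uninfected HepG2-A16-CD81EGFP cells, 3 × 10^3 per well, 1536-well, plated on prespotted compound at 10 μM final, parasite-free screening media added to match infected plates; puromycin 10 μM positive, DMSO 0.5% negative; run in parallel with 48 h PbLuc assay at 37 °C, 5% CO2; viability by CellTiter-Glo luminescence, normalized to controls.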

Row | Compound | cytotoxicity at 10 µM
1 | Cc1c(C(C)Nc2ncnc3sccc23)cnn1C (stereo unspecified) | 40.1%
2 | COCCNC(=O)c1ccc2c(=O)n3c(nc2c1)CCCC3 | 10%
3 | CCCOc1c(Cl)cc(C(=O)N2CCOC23CCN(C)CC3)cc1Cl | 8.17%
4 | O=c1c(NCCNCCO)c(N2CCN(c3ccccc3)CC2)c1=O | -7.76%
5 | CCS(=O)(=O)N1CCC2(CCCN(c3ncc(F)cn3)C2)C1 (stereo unspecified) | 10.3%
6 | CS(=O)(=O)N1CCCCC12CCN(c1nncs1)CC2 | 10.6%
7 | O=C(NC1CCCC1)c1cc2c(s1)CCN2C(=O)c1ccccc1 | 6.55%
8 | Cc1c(C)n(Cc2ccccn2)c2nc3c(c(N)c12)CCCCC3 | 3.3%
9 | CCc1cnc2c(c1NCc1cccc(OC)c1)c(=O)n(C)c(=O)n2C | 24.8%
10 | COCCC(=O)N1CCCC2(CCC(=O)N2CCOC)CC1 (stereo unspecified) | 2.52%
11 | CCOc1ccc(N2CCCN=C2NC(=O)c2cccc(OC)c2)cc1 | 5.2%
12 | CCN1CC(Oc2ccc(Cl)cc2)=NC(SCC(=O)c2ccccc2)=N1 | 0.515%
13 | O=C1CNc2ncnc(N3CCN(Cc4cccc(F)c4)CC3)c2N1 | 7.88%
14 | CN(C)CCNC(=O)CCn1ncc2c(Cl)cccc21 | 5.92%
15 | CCn1cc(CNC(=O)CCn2ncc3c(Cl)cccc32)cn1 | 10.9%
16 | COCCNC(=O)CCn1ncc2c(Cl)cccc21 | 10.5%
17 | Cc1c(Cl)c(C(=O)NN2CCOCC2)nn1C | 7.47%
18 | O=C1CCC(c2nc(C3CCNCC3)no2)N1 (stereo unspecified) | -3.96%
19 | CS(=O)(=O)N1CC2(CCN(C3COC3)C2)Cc2ccccc21 (stereo unspecified) | 11.9%
20 | CS(=O)(=O)N1CC2(CCCN(CC3CC3)C2)Cc2ccccc21 (stereo unspecified) | 2.85%
21 | O=C(Nc1c(N2CCCC2)cccc1N1CCCC1)c1ccccn1 | -25.7%
22 | O=C1CC[C@H](C(=O)N(CCc2ccccc2)C2CCOC2)N1 (stereo partly specified) | 1.15%
23 | O=C(CN1CCCS1(=O)=O)Nc1cccc(COC2CCCCC2)c1 | 0.568%

Row | Compound | cytotoxicity at 10 µM
24 | CC(C)OCCN1CCC(Nc2ncccn2)CC1 | -1%
25 | COC(=O)C(NC(=O)c1cc(F)cc(F)c1)c1cccnc1 (stereo unspecified) | -39.1%
26 | COc1ccc(Oc2ncccc2NC(=O)N2CCOCC2)cc1 | 9.11%
27 | COCCOCCC(=O)N1CCC(c2ccccc2C)C1 (stereo unspecified) | -9.46%
28 | CCSCCC(C)N(C)C(=O)c1cc(C)no1 (stereo unspecified) | -9.99%
29 | Cn1ccc2c(C(=O)NCCCN3CCCC3)cccc21 | -18.3%
30 | Cc1nc(CCNC(=O)NCC(c2ccco2)N(C)C)cs1 (stereo unspecified) | 7.26%
31 | CNS(=O)(=O)c1cccc(C(C)NCc2ccco2)c1 (stereo unspecified) | 4.61%
32 | CN1CCN(Cc2ccccc2CNC(=O)c2ccc(Cl)cc2F)CC1 | 15.5%
33 | Cc1ccc(-c2ccc(C(=O)NCCS(N)(=O)=O)c(F)c2)cc1 | 11.3%
34 | Cc1nc(N2CCCC(N3CCCC3)C2)c2cnn(C)c2n1 (stereo unspecified) | -4.07%
35 | Cc1cnc(CNc2ccccc2CN(C)C(=O)c2cccs2)o1 | -3.83%
36 | CN(C)c1nccc(N(C)Cc2nc3ccccc3n2C)n1 | 0.482%
37 | COCC(C)(C#N)NC(=O)c1cn(-c2cccc(Cl)c2F)nn1 (stereo unspecified) | 0.472%
38 | COc1cc(NC(=O)N2CCCC2c2nncn2C)ccc1Br (stereo unspecified) | 5.67%
39 | CCN1CCN(C(=O)Cc2ccc(S(=O)(=O)C(F)F)cc2)CC1 | -6.43%
40 | Cc1c(C(=O)NS(=O)(=O)c2ccc(F)cc2)cnn1CC(C)C | -6.63%
41 | COCCN(CCOC)S(=O)(=O)N(C)Cc1ccncc1 | 8.07%
42 | COc1cccc(C(O)CN2CCN(C(=O)CCC(C)C)CC2)c1 (stereo unspecified) | -46.9%
43 | CC(=O)N1CCCCCC1C1CCN(Cc2nc(C3CC3)no2)CC1 (stereo unspecified) | -56.4%
44 | CCNC(=O)N(C)Cc1ccc(SC)c(OC)c1 | -13.1%
45 | CC(c1nc(C2CC2)no1)N1CCN(c2ccc(C#N)cn2)CC1 (stereo unspecified) | 1.18%
46 | Cc1oncc1C(=O)N1CC[C@H]2[C@@H]1CCC(=O)N2CC1CC1 | 6.42%

Row | Compound | cytotoxicity at 10 µM
47 | Cc1ccc2c(n1)N(CC1CC1)CCN(Cc1cnn(C)c1)C2 | -2.91%
48 | CC(C)n1c2ccccc2c2c1cc(C(=O)NCCO)n2C(=O)N(C)C | -93.8%
49 | COCCn1c2c(ccc1=O)CC(NCc1cnn(C)c1)CC2 (stereo unspecified) | -103%
50 | Cn1cc(C[C@H]2[C@H](N3CCOCC3)CCN2C(=O)c2ccc[nH]2)cn1 | -75%
51 | C[C@@H]1C[C@@H]2CCN(Cc3ccccn3)C[C@H]2O1 | -75.9%
52 | Fc1cnc(N2CCCC3(CCN(Cc4nccs4)C3)C2)nc1 (stereo unspecified) | -67.9%
53 | Cc1ccc(OCCN(C)Cc2nccn2C)c(C)c1 | 5.51%
54 | Cc1nc(CN2CCCC(CCc3ccc(F)c(F)c3)C2)c[nH]1 (stereo unspecified) | -10.4%
55 | COc1ccc(-c2nccn2CCN2CCCCC2)c(OC)c1OC | 4.74%
56 | COCc1cn(C2CCN(CCC(C)c3ccccc3)CC2)nn1 (stereo unspecified) | 6.39%
57 | CCc1nc(C)c(-c2nccn2CC2CC(=O)N(CC)C2)[nH]1 (stereo unspecified) | 0.361%
58 | CCc1cc(C(=O)N[C@H]2CN(CCS(C)(=O)=O)C[C@@H]2C2CC2)[nH]n1 | 3.91%
59 | COCc1ncc(CN2CCC(Oc3ccc(OC)cc3)CC2)cn1 | -5.72%
60 | CC(C)c1cc(N[C@H](C(N)=O)C(C)C)n2nccc2n1 | -1.56%
61 | O=C1O[C@@H]2CN(Cc3cc4ccccc4o3)C[C@@H]2N1Cc1ccccn1 | 5.16%
62 | Cc1cnccc1CN(C)C(=O)c1ccc(Cn2cnnn2)cc1 | 8.15%
63 | CC(C)c1cc(C(=O)N2CCCC2c2nc(-c3ccccc3)no2)[nH]n1 (stereo unspecified) | -4.5%
64 | O=C(Nc1ccccc1-c1ccccc1)N1C[C@@H]2CNC[C@]2(C(=O)O)C1 | -40.5%
65 | COc1cc(C)c(-c2ccc(F)c3c2OC(CN)C3)cc1C (stereo unspecified) | 20.3%
66 | O=C(c1cnc[nH]1)N1CCC(Oc2cccnc2)CC1 | 6.87%
67 | COCCN1CCN(Cc2nccs2)[C@H]2CS(=O)(=O)C[C@H]21 | -1.82%
68 | C[C@@H]1CN(C(=O)CCN2CCOCC2)CC[C@]1(C)O | -0.51%
69 | CCc1[nH]c2c(CNc3nccc(N)n3)cc(F)cc2c1C | -8.36%

Row | Compound | cytotoxicity at 10 µM
70 | COc1cccc(C2CCN2C(=O)c2cc(C(C)C)on2)c1 (stereo unspecified) | -2.96%
71 | CN(Cc1csc(-c2cccs2)n1)C(=O)CN1CCOC1=O | -0.811%
72 | Cc1ncc(CN2CCC3(CC2)CC(=O)N(C)C3)cn1 | 9.8%
73 | COc1cccc(OCCCc2cc(C#N)ccn2)c1 | -9.72%
74 | COc1cccc(OC2CN(C(=O)CCn3cnnn3)C2)c1 | -0.0726%
75 | O=C1CC(NS(=O)(=O)NCc2ccccc2)CN1c1ccccc1Cl (stereo unspecified) | -5.68%
76 | Cc1nc(-c2cccnc2)ncc1C(=O)N1CCCCC(N)C1 (stereo unspecified) | 7.57%
77 | COCc1ncc(CN2CCC3(CCC(=O)N(CC(C)O)C3)CC2)cn1 (stereo unspecified) | -123%
78 | Cc1cnc(NC(C)Cc2cccnc2)nc1N(C)C (stereo unspecified) | -4.03%
79 | Cc1ccc(C(=O)N2CCC(n3cc(CO)nn3)CC2)cn1 | -1.72%
80 | CNS(=O)(=O)c1cc(C)c2[nH]c(=O)cc(C)c2c1 | -7.76%
81 | Cc1nc(N2C[C@H]3CNC[C@H]3C2)c2sccc2n1 | 9.26%
82 | COc1ccc2c(c1)OCC(Cc1cnc(N)c(C)c1)C2 (stereo unspecified) | -1.23%
83 | CC(=O)NCc1nnc2n1CCN(c1nc(C)nc3sccc13)CC2 | 15.5%
84 | c1cc(-c2cnccn2)cc(-c2ccn(CCN3CCCC3)n2)c1 | -11.5%
85 | Clc1ccccc1C1(c2ccnc(-c3ccncc3)n2)CCNCC1 | -8.16%
86 | CN1CC(c2ccccc2)CC12CCN(C(=O)c1c(Cl)cnn1C)CC2 (stereo unspecified) | -17%
87 | CSc1ccccc1CN1CCn2nc(CNC(C)=O)cc2C1 | -17%
88 | Cc1c(O)oc(-c2ccc(Br)cc2)nc1=O | -1.56%
89 | c1cnnc(N2CCCC(NCc3nc(-c4ccco4)no3)C2)c1 (stereo unspecified) | -20%
90 | Cc1ccc(NC2CCN(C(=O)c3cccc4[nH]ncc34)CC2)nn1 | -13.7%
91 | OCCn1cc(CN2CCN(CCOCC(F)(F)F)CC2)cn1 | -10.7%
92 | COCCCN1CCCN(C(C)c2nc(C3CC3)no2)CC1 (stereo unspecified) | -8.77%

Row | Compound | cytotoxicity at 10 µM
93 | CC(C)c1ccc(O)c(C(=O)N2CCN(Cc3cscn3)CC2)c1 | -3.24%
94 | Cc1cc(C)c(OCC(=O)NS(=O)(=O)c2c(C)noc2C)c(C)c1 | -6.64%
95 | Cc1cccc(OCCC(=O)N2CCCN(CC(N)=O)CC2)c1C | -7.28%
96 | CC1CN(Cc2noc(C3CC3)n2)CCN1Cc1nccn1C (stereo unspecified) | -10%
97 | c1ccc(-n2ccnc2)c(CNCC2CNc3ccnn3C2)c1 (stereo unspecified) | -8.11%
98 | Cc1cccc(C)c1OCCC(=O)N1CCC(c2nncn2C)CC1 | -12%
99 | CCn1cc(NC(=O)CCc2ccc3c(c2)OCCCO3)cn1 | -9.26%
100 | CN(C)C(=O)c1cn[nH]c1C1CCCN1Cc1nccn1C (stereo unspecified) | -1.08%
101 | Cc1nc(NCc2ccco2)nc2c1COCC21CCNC1 (stereo unspecified) | 10.3%
102 | CO[C@@H]1CCN(C(=O)Cc2ccc(F)cc2)[C@@H]1Cc1cccnc1 | 10.1%
103 | Cc1ccc(CN2CCC3(CC2)CC(c2cccnc2)C(=O)N3C)o1 (stereo unspecified) | -2.71%
104 | COc1ccccc1OCC(=O)N1C[C@@H]2CN(C)CCO[C@@H]2C1 | -2.94%
105 | CC(C)n1cnc2c(-c3cccnc3)nc(C3CCNCC3)cc21 | -114%
106 | CC(C)CS(=O)(=O)N1CCC2(CN(c3cccc(F)c3)C(=O)CN2C)C1 (stereo unspecified) | -75.2%
107 | O=C(c1ccc(F)cc1)N1C[C@@H]2COC[C@]2(COc2cccnc2)C1 | -100%
108 | CCN(C)c1ncnc2c1CCN(CC1CCOC1)CC2 (stereo unspecified) | -79.3%
109 | CC(C)(CO)Nc1cc(-c2cn[nH]c2)ncn1 | -1.44%
110 | Cc1ccc(C2c3c(n[nH]c3C)N=C3COC(=O)C32)cc1C (stereo unspecified) | 74.9%
111 | O=C(Nc1ccccc1)N1C[C@@H]2C[C@H](C(=O)N3CCOCC3)[C@H](C1)O2 | 7.53%
